Drawing on ChEMBL document CHEMBL2385006, “Fluorogenic sialic acid glycosides for quantification of sialidase activity upon unnatural substrates” (Bioorg Med Chem Lett, 2013), this text covers Activity for 6 molecules.

The source made the active and inactive calls. The rule behind the calls is not given here.

Assay [1] has as its system HL-60. The assay is described as follows: Activity at sialidase in human HL60 cells assessed as increase in 4-methylumbelliferyl release at 125 uM after 2 hrs by fluorescence assay in presence of DANA. The class given is cell-based. Put shortly:
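Same whole-cell set-up: HL60 cells in acetate buffer pH 4.5 with 0.125 mM 4MU glycoside, 2 h, 37 °C, together with 0.1 mM of the non-specific sialidase inhibitor DANA. The mixture was adjusted to pH 10.7 with glycine buffer before fluorescence reading (ex 365/em 450 nm). At least biological triplicate; standard deviations shown.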

For assay [2], the system named is Clostridium perfringens. The assay is described as follows: Activity at Clostridium perfringens sialidase assessed as 4-methylumbelliferyl released at 125 uM for 1 hr by fluorescence assay. Put shortly: (§1)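 Purified recombinant C. perfringens sialidase (0.05 mU) in acetate buffer pH 4.5 incubated 1 h at 37°C with 0.125 mM 4MU glycoside; parallel reactions with 0.1 mM DANA. Reaction brought to pH 10.7 with glycine buffer; fluorescence read at ex 365/em 450 nm. Relative values compare fluorescence with that of the natural Neu5Ac substrate. At least biological triplicate; standard deviations.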

Assay [3] concerns HL-60. The assay is described as follows: Activity at sialidase in human HL60 cells assessed as decrease in 4-methylumbelliferyl release at 125 uM after 2 hrs by fluorescence assay. The class given is cell-based. Put shortly:
(§2)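 Whole HL60 cells suspended in acetate buffer (pH 4.5) were incubated with 0.125 mM 4-methylumbelliferyl sialoside for 2 h at 37 °C. The reaction was stopped by raising the pH to 10.7 with glycine buffer, and released 4MU was read at once (ex 365 nm, em 450 nm). Values are means with standard deviations from at least biological triplicate.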

Assay [4] deals with HL-60. The assay is described as follows: Activity at sialidase in human HL60 cells assessed as decrease in 4-methylumbelliferyl release at 125 uM after 2 hrs by fluorescence assay relative to 4-Methylcoumarin-7-yl 5-acetamido-3,5-dideoxy-alpha-D-glycero-D-galacto-2-nonulopyranosidonic acid. The format is cell-based. The arrangement: scale not given: the % may be the effect or the level left. In short, it runs like this:
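Intact HL60 cells in pH 4.5 acetate buffer were exposed to 0.125 mM glycoside for 2 h at 37 °C. Glycine buffer (pH 10.7) was then added, and fluorescence was measured (ex 365, em 450 nm). The increase over background was expressed relative to the natural N-acetyl 4MU sialoside run the same way. At least biological triplicate, with standard deviations.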

Assay [5] deals with Clostridium perfringens. The assay is described as follows: Activity at Clostridium perfringens sialidase assessed as 4-methylumbelliferyl released at 125 uM for 1 hr by fluorescence assay relative to 4-Methylcoumarin-7-yl 5-acetamido-3,5-dideoxy-alpha-D-glycero-D-galacto-2-nonulopyranosidonic acid. Put shortly: as §1
Assay [6] relates to HL-60. The assay is described as follows: Activity at sialidase in human HL60 cell lysate assessed as 4-methylumbelliferyl released at 125 uM for 2 hrs followed by washout by fluorescence assay. The class given is cell-based. In short, it runs like this:
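To test uptake, HL60 cells were incubated 2 h with the 4MU sialoside, then washed thoroughly to remove free 4MU and substrate. The cells were resuspended in cell lysis buffer, and the fluorescence of the lysate was read against empty wells without cells or compound.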

Assay [7] relates to HL-60. The assay is described as follows: Activity at sialidase in human HL60 cells assessed as increase in 4-methylumbelliferyl release at 125 uM after 2 hrs by fluorescence assay. The format is cell-based. Put shortly: as §2
The subject of assay [8] is HL-60. In words: Activity at sialidase in human HL60 cells assessed as increase in 4-methylumbelliferyl release at 125 uM after 2 hrs by fluorescence assay relative to 4-Methylcoumarin-7-yl 5-acetamido-3,5-dideoxy-alpha-D-glycero-D-galacto-2-nonulopyranosidonic acid. The format is cell-based. In short, it runs like this:
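Whole HL60 cells suspended in acetate buffer pH 4.5, treated 2 h at 37°C with 0.125 mM 4MU glycoside; parallel wells with 0.1 mM DANA. Stopped with glycine buffer pH 10.7, fluorescence read immediately (ex 365/em 450 nm). Fluorescence increase over background compared with the natural Neu5Ac substrate. At least biological triplicate; standard deviations.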

For `Cc1cc(=O)oc2cc(O[C@]3(C(=O)O)C[C@H](O)[C@@H](NC(=O)CCC(F)(F)F)[C@H]([C@H](O)[C@H](O)CO)O3)ccc12`, the outcome in the assay with HL-60 [1] and with Clostridium perfringens [2] was inactive. The outcome in the assay with HL-60 [3] was Active.

As for `Cc1cc(=O)oc2cc(O[C@]3(C(=O)O)C[C@H](O)[C@@H](NC(=O)C(C)C)[C@H]([C@H](O)[C@H](O)CO)O3)ccc12`, the result in the assay on HL-60 [1] was inactive. Further, in the assay with HL-60 [4], the Activity is 60%. Moreover, in the assay with Clostridium perfringens [5], the result was Active.

As to `CC(=O)N[C@H]1[C@H]([C@H](O)[C@H](O)CO)O[C@@](Oc2ccc3c(C)cc(=O)oc3c2)(C(=O)O)C[C@@H]1O`, the outcome in the assay with HL-60 [1] and in the assay on HL-60 [6] was inactive. The outcome in the assay on HL-60 [7] and in the assay with Clostridium perfringens [2] was Active.

Turning to `Cc1cc(=O)oc2cc(O[C@]3(C(=O)O)C[C@H](O)[C@@H](NC(=O)CF)[C@H]([C@H](O)[C@H](O)CO)O3)ccc12`, the outcome with HL-60 [1] was inactive. Moreover, the values for the Activity in the assay with Clostridium perfringens [5] and in the assay with HL-60 [8] were 6% and 50%, respectively.

On to `CC(F)(F)F.Cc1cc(=O)oc2cc(O[C@]3(C(=O)O)C[C@H](O)[C@@H](NC(=O)CO)[C@H]([C@H](O)[C@H](O)CO)O3)ccc12`, for which the outcome in the assay on HL-60 [1] was inactive. Besides, the Activity in the assay with Clostridium perfringens [5] stood at 6%; in the assay on HL-60 [8], 20%.

For `Cc1cc(=O)oc2cc(O[C@]3(C(=O)O)C[C@H](O)[C@@H](NC(=O)CC(F)(F)F)[C@H]([C@H](O)[C@H](O)CO)O3)ccc12`, the outcome in the assay on HL-60 [1] was inactive. In addition, the outcome with Clostridium perfringens [5] and in the assay with HL-60 [3] was Active.
